Experimental data: ChEMBL document CHEMBL1255303, “In vitro and in vivo antifungal activities of T-2307, a novel arylamidine” (2008)
In brackets after ≈: the same amount, converted by molar mass.

Experiments:
Type in all cases: functional
Candida albicans [1] = assay: Antifungal activity against Candida albicans ATCC MYA-2732 after 47 hrs by broth microdilution method; details: ATCC MYA-2732, 47 h
Procedure, shortened: (§1)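 Fluconazole-resistant or susceptible-dose-dependent C. albicans ATCC strains were tested by broth microdilution in RPMI 1640-MOPS. Inoculum was 1.1 × 10^3–1.5 × 10^3 CFU/ml, with incubation at 35°C for about 47 h. Yeast MIC was read as about 50% turbidity decrease relative to growth control, except amphotericin B, read at complete inhibition.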

Candida albicans [2] = assay: Antifungal activity against Candida albicans ATCC MYA-1003 after 47 hrs by broth microdilution method; details: ATCC MYA-1003, 47 h
Procedure, shortened: (§2)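 Fluconazole-resistant or susceptible-dose-dependent ATCC C. albicans strains were tested by CLSI M27-A2 broth microdilution in RPMI 1640–0.165 M MOPS, pH 7.0, with a final inoculum of 1.1–1.5 × 10^3 CFU/ml at 35°C for about 47 h. MIC was the lowest concentration with a prominent (~50%) turbidity decrease relative to growth control; amphotericin B was read at complete inhibition.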

Trichosporon asahii = assay: Antifungal activity against Trichosporon asahii JCM 2466 after 48 hrs by broth microdilution method; details: JCM 2466, 48 h
Procedure, shortened: (§3)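 CLSI M27-A2 (yeasts) / M38-A (moulds) broth microdilution in RPMI 1640 buffered to pH 7.0 with 0.165 M MOPS. Malassezia furfur got the same medium supplemented with glucose, bile salts, glycerol, glycerol monostearate and Tween 20. Final inoculum 0.65 × 10^3–2.5 × 10^3 CFU/ml for yeasts and 0.87 × 10^4–3.8 × 10^4 CFU/ml for filamentous fungi. Incubation at 35°C except M. racemosus and F. solani, which were held at 30°C.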

Nakaseomyces glabratus = assay: Antifungal activity against Candida glabrata clinical isolates after 48 hrs by broth microdilution method
Procedure, shortened: (§4)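 Clinical isolates from Japanese hospitals or culture collections were tested by broth microdilution in RPMI 1640-MOPS. Inoculum was 0.57 × 10^3–2.5 × 10^3 CFU/ml for yeasts and 0.4 × 10^4–3.3 × 10^4 CFU/ml for filamentous fungi. Incubation was at 35°C for about 48 h, or 72 h where footnoted. Results were summarised as MIC range, MIC50 and MIC90.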

Cryptococcus neoformans [3] = assay: Antifungal activity against Cryptococcus neoformans ATCC 90112 after 72 hrs by broth microdilution method; details: ATCC 90112, 72 h
Procedure, shortened: (§5)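 CLSI M27-A2 (yeasts) or M38-A (A. fumigatus) broth microdilution in RPMI 1640 buffered to pH 7.0 with 0.165 M MOPS. Final inocula were 0.65–2.5 × 10^3 CFU/ml for yeasts and 0.87–3.8 × 10^4 CFU/ml for filamentous fungi. Incubation was at 35°C for about 48 h (72 h for C. neoformans). MIC was the lowest concentration giving a prominent (~50%) turbidity drop versus growth control; amphotericin B required complete inhibition.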

Aspergillus fumigatus [4] = assay: Antifungal activity against Aspergillus fumigatus TIMM 0063 after 48 hrs by broth microdilution method; details: TIMM 0063, 48 h; procedure, shortened: as §3
[5] = test system: Meyerozyma guilliermondii; assay: Antifungal activity against Candida guilliermondii IFO 10279 after 48 hrs by broth microdilution method; details: IFO 10279, 48 h; procedure, shortened: as §3
[6] = test system: Meyerozyma guilliermondii; assay: Antifungal activity against Candida guilliermondii clinical isolates after 48 hrs by broth microdilution method; procedure, shortened: as §4
Pichia kudriavzevii [7] = assay: Antifungal activity against Candida krusei IFO 0584 after 48 hrs by broth microdilution method; details: IFO 0584, 48 h; procedure, shortened: as §3
Aspergillus fumigatus [8] = assay: Antifungal activity against Aspergillus fumigatus IFM 46895 after 48 hrs by broth microdilution method; details: IFM 46895, 48 h; procedure, shortened: as §3
Candida dubliniensis = assay: Antifungal activity against Candida dubliniensis ATCC MYA-577 after 48 hrs by broth microdilution method; details: ATCC MYA-577, 48 h; procedure, shortened: as §3
Aspergillus niger = assay: Antifungal activity against Aspergillus niger NBRC 33023 after 48 hrs by broth microdilution method; details: NBRC 33023, 48 h; procedure, shortened: as §3
Candida albicans [9] = assay: Antifungal activity against Candida albicans TIMM 1623 after 48 hrs by broth microdilution method; details: TIMM 1623, 48 h; procedure, shortened: as §3
Malassezia furfur = assay: Antifungal activity against Malassezia furfur NBRC 0656 after 48 hrs by broth microdilution method; details: NBRC 0656, 48 h; procedure, shortened: as §3
Mucor racemosus = assay: Antifungal activity against Mucor racemosus NBRC5403 after 24 hrs by broth microdilution method; details: NBRC5403, 24 h
Aspergillus fumigatus [10] = assay: Antifungal activity against Aspergillus fumigatus IFM 49895 after 48 hrs by broth microdilution method; details: IFM 49895, 48 h; procedure, shortened: as §3
Candida albicans [11] = assay: Antifungal activity against Candida albicans ATCC 24433 after 48 hrs by broth microdilution method; details: ATCC 24433, 48 h; procedure, shortened: as §5
Candida albicans [12] = assay: Antifungal activity against Candida albicans ATCC 64550 after 47 hrs by broth microdilution method; details: ATCC 64550, 47 h; procedure, shortened: as §1
Candida albicans [13] = assay: Antifungal activity against Candida albicans ATCC MYA-575 after 47 hrs by broth microdilution method; details: ATCC MYA-575, 47 h; procedure, shortened: as §2
Cryptococcus neoformans [14] = assay: Antifungal activity against Cryptococcus neoformans clinical isolates after 72 hrs by broth microdilution method; procedure, shortened: as §4
Pichia kudriavzevii [15] = assay: Antifungal activity against Candida krusei clinical isolates after 48 hrs by broth microdilution method
Procedure, shortened: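 Japanese hospital Candida isolates were tested by CLSI M27-A2 broth microdilution in RPMI 1640–MOPS, pH 7.0, with inocula of 0.57–2.5 × 10^3 CFU/ml at 35°C for about 48 h. Inocula came from 24-h potato dextrose agar cultures. MIC was the lowest concentration with about 50% turbidity reduction versus growth control (complete inhibition for amphotericin B). Range, MIC50 and MIC90 were reported.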

Rhizopus arrhizus = assay: Antifungal activity against Rhizopus oryzae NBRC 31005 after 24 hrs by broth microdilution method; details: NBRC 31005, 24 h; procedure, shortened: as §3
Candida albicans [16] = assay: Antifungal activity against Candida albicans ATCC 96901 after 47 hrs by broth microdilution method; details: ATCC 96901, 47 h; procedure, shortened: as §2
Trichophyton rubrum = assay: Antifungal activity against Trichophyton rubrum NBRC 5467 after 72 hrs by broth microdilution method; details: NBRC 5467, 72 h; procedure, shortened: as §3
Candida tropicalis = assay: Antifungal activity against Candida tropicalis clinical isolates after 48 hrs by broth microdilution method; procedure, shortened: as §4

How did the MIC (Candida albicans [1]) turn out when `N=C(N)c1ccc(OCCCC2CCN(CCCOc3ccc(C(=N)N)cc3)CC2)cc1` was run?
The MIC was 1 ng/mL (≈ 0.00229 µM).

What about the MIC (Candida albicans [2]) of the same compound?
The MIC was 1 ng/mL (≈ 0.00229 µM).

And the MFC (Trichosporon asahii)?
The MFC was > 64000 ng/mL.

What about the MIC (Trichosporon asahii) of the same compound?
The MIC was 64000 ng/mL (≈ 146 µM).

And the MIC (Nakaseomyces glabratus)?
The MIC was 3.9 ng/mL (≈ 0.00891 µM).

What about the MIC50 (Nakaseomyces glabratus) of the same compound?
The MIC50 was 3.9 ng/mL (≈ 0.00891 µM).

What about the MIC90 (Nakaseomyces glabratus) of the same compound?
Its MIC90 is 7.8 ng/mL (≈ 0.0178 µM).

And the MFC (Cryptococcus neoformans [3])?
The MFC was 31.3 ng/mL (≈ 0.0715 µM).

And the MIC (Cryptococcus neoformans [3])?
Its MIC is 7.8 ng/mL (≈ 0.0178 µM).

And the MFC (Aspergillus fumigatus [4])?
Its MFC is > 64000 ng/mL.

What about the MIC (Aspergillus fumigatus [4]) of the same compound?
Its MIC is 1000 ng/mL (≈ 2.29 µM).

What about the MFC [5] of the same compound?
Its MFC is 7.8 ng/mL (≈ 0.0178 µM).

What about the MIC [5] of the same compound?
Its MIC is 2 ng/mL (≈ 0.00457 µM).

What about the MIC50 [6] of the same compound?
The MIC50 was 2 ng/mL (≈ 0.00457 µM).

And the MIC90 [6]?
The MIC90 was 3.9 ng/mL (≈ 0.00891 µM).

What about the MFC (Pichia kudriavzevii [7]) of the same compound?
Its MFC is 2 ng/mL (≈ 0.00457 µM).

What about the MIC (Pichia kudriavzevii [7]) of the same compound?
The MIC was 1 ng/mL (≈ 0.00229 µM).

What about the MFC (Aspergillus fumigatus [8]) of the same compound?
Its MFC is > 64000 ng/mL.

What about the MIC (Aspergillus fumigatus [8]) of the same compound?
The MIC was 62.5 ng/mL (≈ 0.143 µM).

And the MFC (Candida dubliniensis)?
Its MFC is > 64000 ng/mL.

And the MIC (Candida dubliniensis)?
The MIC was 1 ng/mL (≈ 0.00229 µM).

And the MFC (Aspergillus niger)?
Its MFC is 62.5 ng/mL (≈ 0.143 µM).

What about the MIC (Aspergillus niger) of the same compound?
Its MIC is 62.5 ng/mL (≈ 0.143 µM).

What about the MFC (Candida albicans [9]) of the same compound?
Its MFC is > 64000 ng/mL.

And the MIC (Candida albicans [9])?
The MIC was 1 ng/mL (≈ 0.00229 µM).

What about the MFC (Malassezia furfur) of the same compound?
Its MFC is 2000 ng/mL (≈ 4.57 µM).

What about the MIC (Malassezia furfur) of the same compound?
The MIC was 31.3 ng/mL (≈ 0.0715 µM).

And the MFC (Mucor racemosus)?
Its MFC is > 64000 ng/mL.

And the MIC (Mucor racemosus)?
The MIC was 2000 ng/mL (≈ 4.57 µM).

And the MFC (Aspergillus fumigatus [10])?
The MFC was > 64000 ng/mL.

What about the MIC (Aspergillus fumigatus [10]) of the same compound?
The MIC was 500 ng/mL (≈ 1.14 µM).

And the MFC (Candida albicans [11])?
Its MFC is > 64000 ng/mL.

What about the MIC (Candida albicans [11]) of the same compound?
The MIC was 1 ng/mL (≈ 0.00229 µM).

And the MIC (Candida albicans [12])?
The MIC was 0.5 ng/mL (≈ 0.00114 µM).

And the MIC (Candida albicans [13])?
Its MIC is 1 ng/mL (≈ 0.00229 µM).

What about the MIC50 (Cryptococcus neoformans [14]) of the same compound?
Its MIC50 is 15.6 ng/mL (≈ 0.0356 µM).

What about the MIC90 (Cryptococcus neoformans [14]) of the same compound?
Its MIC90 is 31.3 ng/mL (≈ 0.0715 µM).

And the MIC50 (Pichia kudriavzevii [15])?
The MIC50 was 1 ng/mL (≈ 0.00229 µM).

What about the MIC90 (Pichia kudriavzevii [15]) of the same compound?
The MIC90 was 2 ng/mL (≈ 0.00457 µM).

What about the MFC (Rhizopus arrhizus) of the same compound?
The MFC was > 64000 ng/mL.

What about the MIC (Rhizopus arrhizus) of the same compound?
Its MIC is > 64000 ng/mL.

And the MIC (Candida albicans [16])?
Its MIC is 1 ng/mL (≈ 0.00229 µM).

What about the MFC (Trichophyton rubrum) of the same compound?
Its MFC is > 64000 ng/mL.

What about the MIC (Trichophyton rubrum) of the same compound?
The MIC was 2000 ng/mL (≈ 4.57 µM).

And the MIC50 (Candida tropicalis)?
The MIC50 was 0.5 ng/mL (≈ 0.00114 µM).

What about the MIC90 (Candida tropicalis) of the same compound?
Its MIC90 is 0.5 ng/mL (≈ 0.00114 µM).
